The source made the active and inactive calls. The calls are words filed in the database; no cut-off is given here. Bounds are passed on as bounds.

Series [1] deals with Mus musculus. As to the kind of experiment: Neuroprotective activity in wild type C57BL/J6 mouse assessed as survival of newborn hippocampal neurons at 10 uM, icv administered for 7 days by BrdU staining-based immunohistochemical analysis relative to vehicle-treated control. In kind it is functional, organism-based. The procedure, abridged:
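Adult (12 week old) C57BL/J6 mice, environmentally deprived; compound infused via osmotic minipump into left lateral ventricle at 0.5 μL/h for 7 days. BrdU IP 50 mg kg–1 day–1 for 6 days during infusion; perfusion 24 h after last BrdU. BrdU+ cells in SGZ/dentate gyrus of contralateral hemisphere counted in every fifth 40 μm section, normalized to dentate gyrus volume; mean ± SEM.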

In series [2] the test system is Mus musculus. As to the kind of experiment: Toxicity in C57Bl/6 mouse assessed as effect on weight up to 40 mg/kg/day, ip bid administered for 21 days. In kind it is organism-based. More on the design: route intraperitoneal. Particulars: in vivo, 504 h.
Series [3] relates to Mus musculus. As to the kind of experiment: Neuroprotective activity in substantia nigra of C57Bl/6 mouse neurogenesis model assessed as protection from MPTP-induced cell death in mature neurons at 5 mg/kg/day, ip bid administered for 21 days by immunohistochemical analysis relative to vehicle-treated control. In kind it is functional, organism-based. The procedure, abridged: (§1)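 MPTP model in adult male C57Bl/6 mice, individually housed 1 week. MPTP free base 30 mg/kg/day IP for 5 days. From day 6 (24 h after the last MPTP dose), compound or vehicle given IP twice daily for 21 days. Mice were then perfused with 4% paraformaldehyde. SNc sectioned at 30 μm intervals and every fourth section stained for TH (DAB, hematoxylin counterstain). TH+ cells counted blinded; mean ± SEM, compared with vehicle + MPTP.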

The test system of series [4] is Mus musculus. As to the kind of experiment: Toxicity in C57Bl/6 mouse assessed as effect on appearance up to 40 mg/kg/day, ip bid administered for 21 days. In kind it is organism-based. More on the design: route intraperitoneal. Particulars: in vivo, 504 h.
For series [5], the system named is Mus musculus. As to the kind of experiment: Neuroprotective activity in substantia nigra of C57Bl/6 mouse neurogenesis model assessed as protection from MPTP-induced cell death in mature neurons at 10 mg/kg/day, ip bid administered for 21 days by immunohistochemical analysis relative to vehicle-treated control. Format: functional. To be noted: route intraperitoneal. The procedure, abridged: as §1

In series [6] the target is Translocator protein (Homo sapiens, UniProt P30536). As to the kind of experiment: Inhibition of TSPO (unknown origin).
Series [7] concerns Mus musculus. As to the kind of experiment: Toxicity in C57Bl/6 mouse assessed as effect on behavior up to 40 mg/kg/day, ip bid administered for 21 days. More on the design: route intraperitoneal. In kind it is organism-based. To be noted: in vivo, 504 h.
The test system of series [8] is Liver. As to the kind of experiment: Half life in mouse liver microsomes. In kind it is ADME.
Series [9] deals with Mus musculus. As to the kind of experiment: Neuroprotective activity in wild type C57BL/J6 mouse assessed as survival of newborn hippocampal neurons at 10 uM, icv administered for 7 days by BrdU staining-based microscopy relative to vehicle-treated control. Format: functional, organism-based. The procedure, abridged: (§2)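 Adult (12-week) wild-type C57BL/J6 mice. Compound infused ICV into the left lateral ventricle by osmotic minipump at 0.5 μL/h for 7 days, with BrdU 50 mg/kg/day IP for 6 days. Perfused 24 h after the last BrdU dose. BrdU antigen unmasked (formamide/SSC at 65 °C, then 2 M HCl); anti-BrdU staining. BrdU+ cells in the contralateral dentate gyrus SGZ counted in every fifth 40 μm section and normalised to dentate gyrus volume.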

Series [10] relates to Mus musculus. As to the kind of experiment: Toxicity in C57Bl/6 mouse assessed as effect on behavior up to 10 mg/kg/day, ip bid administered for 21 days. Format: organism-based. More on the design: route intraperitoneal. To be noted: in vivo, 504 h.
Series [11] deals with Brain. As to the kind of experiment: AUC in mouse brain at 20 mg/kg, ip by HPLC/MS/MS analysis. Format: ADME, organism-based. More on the design: dose 20 mg/kg, route intraperitoneal. Particulars: in vivo. The procedure, abridged:
(§3)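 Mouse PK. Compound formulated in 5% DMSO/10% cremophor EL/85% D5W (pH 7.2) and given IV, IP or by oral gavage. Mice killed at varying times with CO2. Citrated plasma and PBS brain homogenate (3-fold volume) were protein-precipitated with acetonitrile containing 0.15% formic acid and analysed by HPLC/MS/MS against spiked blank standards. Noncompartmental analysis was used, with F = (AUCoral/AUCIV)×(DoseIV/Doseoral)×100%. Values are mean ± SEM.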

Series [12] relates to Hepatocyte. As to the kind of experiment: Half life in mouse hepatocytes. In kind it is ADME, cell-based.
The subject of series [13] is Liver microsome. As to the kind of experiment: Half life in dog liver microsomes. In kind it is ADME, Canis lupus familiaris.
For series [14], the system named is Brain. As to the kind of experiment: AUC in mouse brain at 10 mg/kg, iv by HPLC/MS/MS analysis. Particulars: in vivo. More on the design: dose 10 mg/kg, route intravenous. Format: ADME, organism-based. A digest of the protocol:
as §3

Series [15] has as its system Brain. As to the kind of experiment: Bioavailability in mouse brain at 20 mg/kg, po by HPLC/MS/MS analysis. To be noted: in vivo. In kind it is ADME, organism-based. The procedure, abridged:
as §3

The nature of series [16]: Half life in mouse at 10 mg/kg, ip by HPLC/MS/MS analysis. To be noted: in vivo. In kind it is ADME, organism-based. More on the design: dose 10 mg/kg, route intraperitoneal. The procedure, abridged:
as §3

Series [17] can be described thus: Half life in mouse at 20 mg/kg, po by HPLC/MS/MS analysis. Format: ADME, organism-based. More on the design: dose 20 mg/kg, route oral. Particulars: in vivo. A digest of the protocol: as §3
For series [18], the system named is Plasma. As to the kind of experiment: Bioavailability in mouse plasma at 10 mg/kg, ip by HPLC/MS/MS analysis. To be noted: in vivo. In kind it is ADME, organism-based. A digest of the protocol: as §3
Series [19] is described as follows: Half life in mouse at 20 mg/kg, ip by HPLC/MS/MS analysis. Format: ADME, organism-based. More on the design: dose 20 mg/kg, route intraperitoneal. Particulars: in vivo. A digest of the protocol:
as §3

Series [20] in a line: Half life in mouse at 10 mg/kg, iv by HPLC/MS/MS analysis. In kind it is ADME, organism-based. More on the design: dose 10 mg/kg, route intravenous. Particulars: in vivo. A digest of the protocol: as §3
For series [21], the system named is Brain. As to the kind of experiment: Bioavailability in mouse brain at 10 mg/kg, ip by HPLC/MS/MS analysis. Format: ADME, organism-based. To be noted: in vivo. The procedure, abridged:
as §3

Series [22] deals with Liver microsome. As to the kind of experiment: Half life in rat liver microsomes. Format: ADME.
Series [23] relates to Brain. As to the kind of experiment: AUC in mouse brain at 10 mg/kg, ip by HPLC/MS/MS analysis. Particulars: in vivo. In kind it is ADME, organism-based. More on the design: dose 10 mg/kg, route intraperitoneal. A digest of the protocol: as §3
Series [24] deals with Plasma. As to the kind of experiment: Bioavailability in mouse plasma at 20 mg/kg, ip by HPLC/MS/MS analysis. In kind it is ADME, organism-based. To be noted: in vivo. The procedure, abridged: as §3
Series [25] concerns Brain. As to the kind of experiment: Bioavailability in mouse brain at 20 mg/kg, ip by HPLC/MS/MS analysis. In kind it is ADME, organism-based. Particulars: in vivo. A digest of the protocol: as §3
Series [26] deals with Plasma. As to the kind of experiment: Bioavailability in mouse plasma at 20 mg/kg, po by HPLC/MS/MS analysis. Format: ADME, organism-based. Particulars: in vivo. The procedure, abridged: as §3
For series [27], the system named is Liver microsome. As to the kind of experiment: Half life in human liver microsomes. Format: ADME.
Series [28] concerns Mus musculus. As to the kind of experiment: Neuroprotective activity in wild type C57BL/J6 mouse assessed as survival of newborn hippocampal neurons at 0.1 to 10 uM, icv administered for 7 days by BrdU staining-based microscopy relative to vehicle-treated control. In kind it is functional, organism-based. A digest of the protocol:
as §2

Series [29] can be described thus: Half life in monkey liver microsomes. Format: ADME, Macaca mulatta. To be noted: rhesus monkey.
Series [30] concerns Mus musculus. As to the kind of experiment: Toxicity in C57Bl/6 mouse assessed as effect on weight up to 10 mg/kg/day, ip bid administered for 21 days. Format: organism-based. More on the design: route intraperitoneal. To be noted: in vivo, 504 h.
Series [31] has as its system Brain. As to the kind of experiment: AUC in mouse brain at 20 mg/kg, po by HPLC/MS/MS analysis. In kind it is ADME, organism-based. More on the design: dose 20 mg/kg, route oral. To be noted: in vivo. The procedure, abridged:
as §3

The subject of series [32] is Mus musculus. As to the kind of experiment: Neuroprotective activity in substantia nigra of C57Bl/6 mouse neurogenesis model assessed as protection from MPTP-induced cell death in mature neurons at 1 mg/kg/day, ip bid administered for 21 days by immunohistochemical analysis relative to vehicle-treated control. Format: functional, organism-based. A digest of the protocol: as §1

The test system of series [33] is Mus musculus. As to the kind of experiment: Neuroprotective activity in wild type C57BL/J6 mouse assessed as survival of newborn hippocampal neurons at 1 to 10 mg/kg/day, ip bid administered for 7 days by BrdU staining-based immunohistochemical analysis relative to vehicle-treated control. In kind it is functional, organism-based. The procedure, abridged: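 Adult (12-week) wild-type C57BL/J6 mice. Compound given IP twice daily for 7 days, with BrdU 50 mg/kg/day IP. Perfused with 4% paraformaldehyde 24 h after the last BrdU dose. Anti-BrdU immunostaining after formamide/HCl unmasking. BrdU+ cells in the dentate gyrus SGZ counted in every fifth 40 μm section and normalised to dentate gyrus volume; mean ± SEM.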

Series [34] has as its system Mus musculus. As to the kind of experiment: Toxicity in C57Bl/6 mouse assessed as effect on appearance up to 10 mg/kg/day, ip bid administered for 21 days. Format: organism-based. More on the design: route intraperitoneal. Particulars: in vivo, 504 h.

Translocator protein, sequence (P30536 whole entry): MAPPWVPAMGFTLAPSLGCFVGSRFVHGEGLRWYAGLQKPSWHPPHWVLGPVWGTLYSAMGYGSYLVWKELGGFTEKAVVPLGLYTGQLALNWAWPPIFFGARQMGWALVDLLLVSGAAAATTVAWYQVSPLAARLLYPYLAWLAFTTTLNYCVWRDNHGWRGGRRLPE

On to `NCC(O)Cn1c2ccc(Br)cc2c2cc(Br)ccc21` (centres undefined), for which the result in [1] was Active.
Still for that read-out and setting: in the case of `[N-]=[N+]=NCC(F)Cn1c2ccc(Br)cc2c2cc(Br)ccc21` (centres undefined) it was “inactive”.
Take `COc1cccc(NCC(F)Cn2c3ccc(Br)cc3c3cc(Br)ccc32)c1` (centres undefined): the result in series [1] and in series [3] was Active. In addition, the Activity entry in [2] is “Non-toxic”; in series [4] it was “Non-toxic”; in series [5], 75%; in series [7] it was “Non-toxic”. For the same compound, in [6], the IC50 stood at 2 µM.
On to `COc1cccc(NCC(F)Cn2c3ccc(Br)cc3c3cc(Br)ccc32)n1` (racemic), for which the t1/2 in [8] was 0.817 h; in series [12], above 4 h; in [13], 0.75 h; in [22], above 4 h; in series [27] it was 1.95 h; in series [29], 1.35 h. For the same compound, the outcome in series [9], in series [1], in [28], in series [32] and in series [33] was Active. Besides, the Activity result in series [10] is recorded as “Non-toxic”; in [30] it was “Non-toxic”; in series [5], 85%; in series [34], “Non-toxic”. Moreover, the AUC in series [11] is 319 µg·min/g; in series [14], 671 µg·min/g; in series [23], 189 µg·min/g; in [31] it was 388 µg·min/g. Also, the F in series [15] is reported as 29%; in [18] it was 66%; in series [21], 28%; in series [24], 90%; in series [25], 48%; in [26], 38%. Besides, the half-life in series [16] is above 24 h; in [17], 9.6 h; in series [19] it was 15 h; in series [20], 7.4 h.
Consider `COc1cccc(NCC(O)Cn2c3ccc(Br)cc3c3cc(Br)ccc32)n1` (centres undefined), for which the outcome in series [1] was Active.

The record behind these values is ChEMBL document CHEMBL3259666, “Discovery of a neuroprotective chemical, (S)-N-(3-(3,6-dibromo-9H-carbazol-9-yl)-2-fluoropropyl)-6-methoxypyridin-2-amine [(-)-P7C3-S243], with improved druglike properties” (J Med Chem, 2014).
